RGS4 block = human RGS4 inhibition | P49798 | HEK293 M3R/RGS4 inducible, Fluo-4 calcium flux; active compounds read high; triggered by carbachol at its EC20 | B-score at 10 µM | 0.45% of 310,000 active;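 active means B-score, a plate-corrected calcium signal, over three deviations above library mean, with baseline fluorescence within five deviations of library mean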;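 further: RGS4 expression induced by doxycycline in cells with stable M3 receptor; B-score is computed from the integrated fluorescence ratio over baseline after carbachol; higher B-score means a larger calcium signal and so more RGS4 inhibition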
Target sequence (P49798 whole entry, looked up): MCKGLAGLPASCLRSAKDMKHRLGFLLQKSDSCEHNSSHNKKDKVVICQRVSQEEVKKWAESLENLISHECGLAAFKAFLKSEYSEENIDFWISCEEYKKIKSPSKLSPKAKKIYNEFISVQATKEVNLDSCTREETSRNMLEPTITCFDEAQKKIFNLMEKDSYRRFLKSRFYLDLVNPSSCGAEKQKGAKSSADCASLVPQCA
RGS4 pot = potentiators or activators of RGS4; B-score at 10 µM; 0.92% of 310,000 active; HEK293 M3R/inducible RGS4, carbachol calcium flux Fluo4; active compounds read low;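 active means B-score of the integrated calcium signal more than 4 SD below the library mean, with starting fluorescence not abnormally high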;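 further: negative B-score means reduced calcium response which marks RGS4 activation or potentiation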
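Assay system: HEK293 FlpIn-TREx cells, stable M3R, doxycycline-inducible RGS4 / Probe or stimulus: carbachol, ECmax concentration / Times: overnight RGS4 induction, 30 min dye load 37 °C, 20 min compound RT / Signal: kinetic calcium fluorescence imaging with Fluo4-AM dye, 2 µM / Measure: Agonist-evoked peak-minus-minimum fluorescence over baseline, integrated ratio, B score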
MrgX1 ag = activates human MrgX1 receptor signaling; B-score at 10 µM; MrgX1-HEK293 cells, Fluo-4 calcium fluorescence, agonist mode; active compounds read high; Q96LB2; AID 588627; 0.44% of 310,000 active;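 active means calcium response B-score plate-corrected fluorescence ratio at least 3 library SD, with starting fluorescence B-score inside 5 SD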
Target sequence (Q96LB2 whole entry, looked up): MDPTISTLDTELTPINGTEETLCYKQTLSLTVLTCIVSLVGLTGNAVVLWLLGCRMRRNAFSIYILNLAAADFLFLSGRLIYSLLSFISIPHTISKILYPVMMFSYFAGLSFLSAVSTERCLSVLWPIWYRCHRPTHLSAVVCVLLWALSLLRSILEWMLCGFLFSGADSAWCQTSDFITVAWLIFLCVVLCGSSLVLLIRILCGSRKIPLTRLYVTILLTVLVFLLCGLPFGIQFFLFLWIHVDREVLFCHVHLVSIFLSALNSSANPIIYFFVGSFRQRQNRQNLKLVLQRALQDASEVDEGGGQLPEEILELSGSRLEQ
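System – MrgX1-expressing HEK293 cells · Incubation – cells plated overnight, dye loaded 0.5 h 37 °C, 0.5 h room temperature · Technique – kinetic Fluo-4 NW fluorescence of intracellular calcium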
MrgX1 allo act = human MrgX1 positive allosteric modulation, primary screen; Q96LB2; MrgX1-HEK293, Fluo-4 calcium flux, FDSS; active compounds read high; B-score at 10 µM; 0.63% of 310,000 active;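 active means plate-corrected calcium response at least 3 library SD above typical, normal starting fluorescence, not activating the receptor alone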;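 further: compound read alongside a low EC10 to EC30 dose of BAM8-22 agonist; peak minus trough fluorescence over baseline measured at the second addition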
MrgX1 antag = blocks BAM8-22 activation of human MrgX1 receptor | MRGX1-HEK293 calcium flux, Fluo-4, BAM8-22 antagonism; active compounds read low | B-score at 10 µM | 1.3% of 310,000 active;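 active means calcium-response B-score plate-corrected more than 3 library SD below zero, starting fluorescence within 5 deviations, no agonist response on first addition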;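 further: peak minus trough fluorescence over baseline after final BAM8-22 challenge near maximal dose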
Numbers without * were called inactive; i = inactive; nt = not tested or not shown. Hits are enriched below; roughly 3.5% of the tested compounds scored in any of these assays.

SMILES | RGS4 block | RGS4 pot | MrgX1 ag | MrgX1 allo act | MrgX1 antag
COc1c([N+](=O)[O-])cc(C(=O)NNC(=O)c2ccc(C)cc2)cc1[N+](=O)[O-] | i | i | i | i | i
Cc1cc(OCCN2CCC(Cc3ccccc3)CC2)ccc1[N+](=O)[O-] | i | -7.97* | i | i | i
CSc1ccc(C2C(C#N)=C(N)Oc3c2ccc(=O)c2c(C)oc(C)c32)cc1 (configuration not stated) | i | i | i | 9.83* | i
Cc1ccc(NC(=O)CSCC(=O)Nc2ccccc2N2CCCCC2)cc1 | i | i | i | i | i
CCOC(=O)c1sc(=S)n(-c2ccccc2Cl)c1SC | i | -8.83* | i | 10.2* | i
CCN1CCN(Cc2c(O)ccc3c2O/C(=C\c2ccccc2)C3=O)CC1 | i | -8.31* | i | i | i
O=C1C(SCCO)=C(SCCO)C(=O)c2ccccc21 | nt | nt | i | i | -12.6*
CC(=O)O[C@H]1CC(=O)OC(C)(C)C2CC(=O)[C@]3(C)C(CC[C@@](C)([C@@H](O[C@@H]4O[C@H](CO)[C@@H](O)[C@H](O)[C@H]4O)c4ccoc4)[C@@]34O[C@@H]4C(=O)O)[C@]21C (some centres not stated) | nt | nt | i | i | i
CSc1nc(SCC(=O)O)c2sc3nc(-c4ccccc4)c4c(c3c2n1)CCC4 | i | i | nt | nt | nt
O=S(=O)(CCSc1nc2ccccc2s1)c1nc2ccccc2s1 | i | -7.43* | i | i | i
COc1ccc(S(=O)(=O)N2CCC(C(N)=O)CC2)cc1C(=O)N1CCCCCC1 | i | i | i | i | i
CCOc1ccc(C(=O)NCCc2ccc3c(c2)OCCO3)cc1 | i | i | i | i | i
O=C(On1c(-c2ccccc2)nc2ccccc2c1=O)c1ccco1 | i | -8.11* | i | i | i
Cn1cnc([N+](=O)[O-])c1Sc1ncccc1N | i | i | i | i | -7.15*
CCOc1ccc(NC(=O)CN(C)C(=O)CC(NC(=O)c2ccccc2)c2ccccc2)cc1OCC (configuration not stated) | i | i | 35.6* | i | i
O=C(NC1CCCCCC1)c1cc(=O)[nH]c2ccc(S(=O)(=O)N3CCOCC3)cc12 | i | i | i | i | i
CCC1=NN2C(=N)/C(=C\c3ccc(OCCOc4ccc(NC(C)=O)cc4)cc3)C(=O)N=C2S1 | i | i | i | 11.2* | i
C=CCN1C=CC=C/C1=C1\SC(=S)N(C)C1=O | i | -8.33* | i | i | i
Cc1cc(C)c(C(=O)NCCCN2CCOCC2)c(C)c1 | i | i | i | i | i
COC(=O)c1cccc(Cn2nc(C)c([N+](=O)[O-])c2C)c1 | i | i | i | i | -6.62*
COc1ccc(NC(=O)CSCc2cc(=O)n3c(C)csc3n2)cc1 | i | i | i | i | i
CC/C(=N\NC(=O)c1ccncc1)C12CC3CC(CC(C3)C1)C2 | i | i | i | i | i
NS(=O)(=O)c1ccc(CCNC(=O)c2cnccn2)cc1 | i | i | i | i | i
CCOC(=O)C1CCN(S(=O)(=O)c2c[nH]c(=O)[nH]c2=O)CC1 | i | i | i | i | i
Cc1ccnc(NC(=O)CCC(=O)N(CC(=O)NC(C)(C)C)c2ccc3c(c2)OCO3)c1 | i | i | i | i | i
SMILES | RGS4 block | RGS4 pot | MrgX1 ag | MrgX1 allo act | MrgX1 antag
CC(=O)Nc1ccc(OCCOc2ccc(/C=C3/C(=N)N4C=CSC4=NC3=O)cc2)cc1 | i | i | 29.9* | i | i
O=C(O)CN1C(=O)c2ccc(C(=O)c3ccccc3)cc2C1=O | i | i | i | i | i
Cc1cc(Cl)cc(Cl)c1CNc1c([N+](=O)[O-])c(=O)oc2ccccc12 | i | i | i | i | i
CC(/C=N/NC(=O)Cc1cccn1C)=C\c1ccccc1 | i | i | i | 11.8* | i
COc1cccc(C(=O)C[n+]2ccccc2/C=N/O)c1 | i | -7.37* | i | i | i
CC1(C)OC(=O)C(=CNc2ccccc2)C(=O)O1 | i | i | i | i | -7.31*
O=C(NC1CCCCCC1)c1ccc(Br)o1 | i | i | i | i | i
CCCCc1ncc(CN2CCC(n3nccc3NC(=O)c3ccccc3OC)CC2)[nH]1 | i | i | i | i | i
Cc1cccc(N2CCN(C(=O)COc3cc(=O)n(C)c4ccccc34)CC2)c1C | i | i | i | i | i
Cc1nn2c(-c3cccc(NC(=O)CSc4nc5ccccc5o4)c3)nnc2c2ccccc12 | i | -7.92* | i | i | i
Cn1c(O)c(/C=N/NC(=O)c2cc3ccccc3cc2O)c2ccccc21 | i | -7.59* | 49.8* | i | i
O=C(Nc1ccc([N+](=O)[O-])cc1)Nc1ccon1 | i | i | i | i | -4.55*
O=C(Nc1nc2ccccc2[nH]1)c1ccc(Cl)cc1 | i | i | i | i | i
Cc1nn(-c2ccccc2)c(Cl)c1/C=N/NC(=O)c1ccc(NS(=O)(=O)c2cccs2)cc1 | i | i | i | 11* | i
CCn1cnc2c([N+](=O)[O-])c(NS(=O)(=O)c3ccc(C)cc3)ccc21 | i | i | i | i | i
Cc1ccc(C(=O)N/N=C/C=C/c2ccccc2)o1 | i | i | i | i | -7.01*
CCOC(=O)C1=C(c2ccccc2)NC(=S)NC1c1ccc(C)c([N+](=O)[O-])c1 (configuration not stated) | i | i | i | i | -4.89*
C#CCOCCOCCOCCNc1nc(N2CCN(C(=O)CCCCCCCCCCNC(=O)[C@H](CO)n3cc(CCCCCN)nn3)CC2)nc(N2CCN(C(=O)CCCCCCCCCCNC(=O)[C@H](CCCN=C(N)N)n3cc(C[C@@H](C)CC)nn3)CC2)n1 | nt | nt | 70.4* | i | i
Cc1ccc(C(=O)OCCn2cc(C#N)c(=O)[nH]c2=O)cc1 | i | i | i | i | i
CCOc1ccccc1NC(=O)CCc1nnc2ccc(N3CCC4(CC3)OCCO4)nn12 | i | i | i | i | i
CCOC(=O)c1ccc2ncc(C(=O)OCC)c(Nc3ccc(N4CCOCC4)cc3)c2c1 | i | -7.45* | i | i | i
Cc1ccccc1/C=C/C(=O)N1CCOCC1 | i | i | i | i | i
O=C1NC[C@H](CC2CCCCC2)N(CCc2cccc(F)c2)C1=O | i | i | i | i | i
CCOC(=O)c1ccc(N2C(=O)C3CC=CCC3C2=O)cc1 (configuration not stated) | i | i | i | i | i

Bioassay records from PubChem BioAssay.
